These results are taken from ChEMBL document CHEMBL5365542, “Difluoromethyl-1,3,4-oxadiazoles Are Selective, Mechanism-Based, and Essentially Irreversible Inhibitors of Histone Deacetylase 6” (J Med Chem, 2023).

Experiment [1] relates to T1, Histone deacetylase 6 (Danio rerio), F8W4B7 [H574A].
T1 sequence (whole entry): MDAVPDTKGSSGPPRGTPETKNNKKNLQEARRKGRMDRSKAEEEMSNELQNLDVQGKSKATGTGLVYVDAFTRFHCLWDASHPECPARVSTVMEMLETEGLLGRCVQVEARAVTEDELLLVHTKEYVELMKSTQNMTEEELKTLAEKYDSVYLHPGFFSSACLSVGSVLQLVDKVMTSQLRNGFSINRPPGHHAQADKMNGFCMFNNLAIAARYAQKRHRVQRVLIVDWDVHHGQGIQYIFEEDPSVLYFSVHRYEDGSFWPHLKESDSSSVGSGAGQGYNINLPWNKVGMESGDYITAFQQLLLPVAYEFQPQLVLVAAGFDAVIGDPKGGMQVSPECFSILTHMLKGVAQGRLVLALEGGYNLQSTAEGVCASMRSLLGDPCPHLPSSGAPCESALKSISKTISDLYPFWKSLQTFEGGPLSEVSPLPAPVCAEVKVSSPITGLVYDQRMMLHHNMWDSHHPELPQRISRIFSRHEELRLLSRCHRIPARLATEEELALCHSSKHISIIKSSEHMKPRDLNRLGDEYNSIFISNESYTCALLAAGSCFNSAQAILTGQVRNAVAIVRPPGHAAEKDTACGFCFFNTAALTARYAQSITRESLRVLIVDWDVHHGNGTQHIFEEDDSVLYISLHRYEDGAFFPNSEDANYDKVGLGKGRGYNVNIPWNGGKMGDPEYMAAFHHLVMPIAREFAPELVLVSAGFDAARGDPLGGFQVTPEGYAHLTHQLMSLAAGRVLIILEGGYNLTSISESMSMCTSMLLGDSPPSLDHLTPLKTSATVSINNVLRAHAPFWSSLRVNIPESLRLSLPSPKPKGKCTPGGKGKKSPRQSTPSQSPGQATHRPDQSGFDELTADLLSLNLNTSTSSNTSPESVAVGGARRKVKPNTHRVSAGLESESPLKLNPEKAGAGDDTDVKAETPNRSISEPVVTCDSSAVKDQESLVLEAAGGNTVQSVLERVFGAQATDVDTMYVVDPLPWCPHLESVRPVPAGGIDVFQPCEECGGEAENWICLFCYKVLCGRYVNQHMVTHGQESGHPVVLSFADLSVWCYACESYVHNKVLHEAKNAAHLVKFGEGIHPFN
Nature of the experiment: Irreversible inhibition of Danio rerio HDAC6 H574A mutant catalytic domain 2 assessed as enzyme catalysed ring opening by measuring reduction in 2-(Benzylamino)-N'-(2,2-difluoroacetyl)pyrimidine-5-carbohydrazide formation at 100 uM incubated overnight by LC-MS analysis. A digest of the protocol: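 Zebrafish HDAC6 CD2 mutants were made by site-directed mutagenesis and expressed in BL21(DE3). Enzyme at 50 μM was incubated overnight with 100 μM inhibitor in 50 mM HEPES pH 7.5, 100 mM KCl, 1 mM TCEP, 5% glycerol; an enzyme-free control was included. Protein was methanol-precipitated and filtered, and products were analysed by C18 UPLC-MS with a 2-min gradient.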

Experiment [2] concerns the target Histone deacetylase 1 (Homo sapiens) (UniProt Q13547). Put plainly: Inhibition of C-terminal 6His/FLAG tagged human recombinant HDAC1 (1 to 482 residues) […] expressed in Sf9 insect cells using Z-Lys(Ac)-AMC as fluorogenic substrate at 10 uM preincubated for 60 mins followed by substrate addition and measured after 90 mins by microplate reader analysis relative to control. The following applies: time 150.0 min. The method, boiled down:
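Human recombinant enzyme was preincubated with 3-fold inhibitor dilutions for 60 min at 25 °C in Tris-HCl pH 8.0 buffer with BSA. ZMAL (75 μM solution) was then added, and the mix was incubated 90 min at 37 °C (max 1% DMSO). Trypsin was added for 30 min at 37 °C, and fluorescence was read at ex 355/em 460. Tested at least twice in duplicate.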

The target in experiment [3] is T2, Protein deacetylase HDAC6 (Homo sapiens, UniProt Q9UBN7).
T2 sequence (Q9UBN7 whole entry): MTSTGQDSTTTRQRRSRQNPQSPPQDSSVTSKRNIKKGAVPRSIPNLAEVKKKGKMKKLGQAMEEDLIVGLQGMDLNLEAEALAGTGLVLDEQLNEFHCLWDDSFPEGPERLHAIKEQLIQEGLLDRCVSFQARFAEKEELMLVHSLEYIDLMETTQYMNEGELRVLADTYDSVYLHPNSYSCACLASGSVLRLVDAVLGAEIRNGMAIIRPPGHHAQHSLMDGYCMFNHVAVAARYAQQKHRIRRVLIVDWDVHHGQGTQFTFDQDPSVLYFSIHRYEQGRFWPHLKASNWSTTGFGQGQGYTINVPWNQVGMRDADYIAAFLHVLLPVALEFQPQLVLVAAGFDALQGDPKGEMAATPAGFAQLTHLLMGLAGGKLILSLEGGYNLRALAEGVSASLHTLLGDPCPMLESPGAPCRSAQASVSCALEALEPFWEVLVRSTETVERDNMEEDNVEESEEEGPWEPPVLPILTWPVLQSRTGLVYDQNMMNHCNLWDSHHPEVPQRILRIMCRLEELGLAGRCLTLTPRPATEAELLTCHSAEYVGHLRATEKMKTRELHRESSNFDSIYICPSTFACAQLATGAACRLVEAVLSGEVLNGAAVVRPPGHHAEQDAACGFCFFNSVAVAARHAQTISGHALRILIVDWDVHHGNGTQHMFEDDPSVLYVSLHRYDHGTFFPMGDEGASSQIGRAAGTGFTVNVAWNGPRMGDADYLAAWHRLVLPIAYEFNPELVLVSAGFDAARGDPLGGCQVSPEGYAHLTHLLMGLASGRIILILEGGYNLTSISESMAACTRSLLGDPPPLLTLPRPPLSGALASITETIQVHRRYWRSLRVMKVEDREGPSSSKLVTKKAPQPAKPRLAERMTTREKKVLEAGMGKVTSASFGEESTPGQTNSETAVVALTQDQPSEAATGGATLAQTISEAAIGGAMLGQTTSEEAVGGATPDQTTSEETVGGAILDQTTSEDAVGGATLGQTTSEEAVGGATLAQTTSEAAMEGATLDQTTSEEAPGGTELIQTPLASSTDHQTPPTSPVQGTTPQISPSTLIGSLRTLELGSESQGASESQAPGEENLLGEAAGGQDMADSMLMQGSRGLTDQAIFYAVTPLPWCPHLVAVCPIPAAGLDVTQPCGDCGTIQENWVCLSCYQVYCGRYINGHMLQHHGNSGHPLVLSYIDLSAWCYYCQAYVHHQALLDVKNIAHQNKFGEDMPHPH
Nature of the experiment: Inhibition of N-terminal GST tagged human recombinant HDAC6 (1 to 1215 residues) expressed in Sf9 insect cells using Z-Lys(Ac)-AMC as fluorogenic substrate preincubated for 5 mins followed by substrate addition and measured after 90 mins by microplate reader analysis.

The structures appear in SMILES notation. Activity calls are given as the source filed them. No cut-off for these calls is given here. Some results are limits rather than exact numbers.

Chain of Histone deacetylase 1 (Homo sapiens) (Q13547 whole entry, the tested form may be a part): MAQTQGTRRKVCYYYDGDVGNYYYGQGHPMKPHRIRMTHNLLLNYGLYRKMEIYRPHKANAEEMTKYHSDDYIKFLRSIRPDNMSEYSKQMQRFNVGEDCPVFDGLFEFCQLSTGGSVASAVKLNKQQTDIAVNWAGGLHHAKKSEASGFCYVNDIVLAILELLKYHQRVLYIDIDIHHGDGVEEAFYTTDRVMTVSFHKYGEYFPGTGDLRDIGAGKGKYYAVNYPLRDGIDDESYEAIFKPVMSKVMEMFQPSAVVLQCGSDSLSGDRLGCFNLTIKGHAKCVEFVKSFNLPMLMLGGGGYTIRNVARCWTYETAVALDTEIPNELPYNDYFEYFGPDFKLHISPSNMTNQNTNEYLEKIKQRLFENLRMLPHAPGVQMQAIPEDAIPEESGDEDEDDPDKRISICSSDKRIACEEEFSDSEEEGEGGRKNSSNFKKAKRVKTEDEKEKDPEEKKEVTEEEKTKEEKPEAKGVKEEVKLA

Turning to `FC(F)c1nnc(-c2cnc(NCc3ccccc3)nc2)o1`, in experiment [1], the inhibition (as a rule, the drop in the measured response relative to a control, in per cent) was “Active”. For the same molecule, the inhibition in experiment [2] was below 15%. Besides, the IC50 – broadly, the concentration that gives 50% inhibition – in experiment [3] worked out at 347 nM.

For `FC(F)(F)c1nnc(-c2cnc(NCc3ccccc3)nc2)o1`, the inhibition entry in experiment [1] was “Active”. Moreover, the inhibition in experiment [2] is below 15%. In addition, in experiment [3], the IC50 came out at 840 nM.
